Structures are written as SMILES. Where two headings read alike, the source gives them in different places.

Here are results for two compounds from PMC5796531 (Chemistry (Weinheim an der Bergstrasse, Germany), 2014).

Common to all, as to format: cell-based, human
Assay [1] relates to KB head and neck cancer cells. Description: MTT cell growth inhibition assay, KB. The note with it: read-out: IC50 values, KB. The gist of the method: (§1)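 MTT assay: cells seeded at 1 × 10^5/well and allowed to adhere 24 h (37°C, 5% CO2). Compound was diluted from DMSO:water (1:3) stock into incomplete medium; finals 300–0.07 μM for 24 h. After a PBS rinse, cells got MTT (5 mg/ml) for 3 h; formazan dissolved in DMSO; A540 read. % viability = OD sample/OD control ×100. IC50 from dose-response curve fitting. Three independent duplicate sets; untreated and cisplatin controls.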

Another assay relates to T98G brain cancer cells. Description: MTT cell growth inhibition assay, T98G. The following applies: read-out: IC50 values, T98G. The gist of the method:
as §1

A further assay relates to T98G cells. Description: Cellular uptake by fluorescence detection. The note with it: 1–4 μM. The gist of the method: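 T98G cells in 96-well plates were allowed to adhere for 12 h, then exposed to 1–4 μM at 37°C in complete medium. After a PBS wash and medium replacement, cell-associated fluorescence was read on a plate reader (ex 330, em 485 nm). Free ligand served as the positive control. Microscopy: cells on glass slides, 2 μM overnight, ex 340–380 / barrier 435–485 filters.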

The subject of assay [2] is SNU80 thyroid cancer cells. Description: MTT cell growth inhibition assay, SNU80. The following applies: read-out: IC50 values, SNU80. In a few lines:
as §1

Assay [3] relates to HEK293 non-cancerous cells. Description: MTT cell growth inhibition assay, HEK293. The following applies: read-out: IC50 values, HEK293. The gist of the method: as §1

By IC50 is commonly meant the concentration at which inhibition is half-maximal. As for `O=C(Nc1ccc(C#Cc2ccncc2)cc1)c1cccc(C(=O)Nc2ccc(C#Cc3ccncc3)cc2)n1` [Complex 1, N,N′-bis(4-(pyridin-4-ylethynyl)phenyl)pyridine-2,6-dicarboxamide], the IC50 in assay [1] (Homo sapiens, 24 h) amounted to 125 µM; in the assay on T98G brain cancer cells (Homo sapiens, T98G, 24 h), 144 µM; in assay [2] (Homo sapiens, 24 h), 107 µM; in assay [3] (Homo sapiens, HEK293, 24 h), 157 µM. For the same compound, in the assay on T98G cells, the “cellular uptake: fluorescence detected in cells” value is on record as “very weak fluorescence”.

Turning to `N.N.[Cl][Pt][Cl]` [cisplatin, reference compound], the IC50 stood at 72.6 µM in assay [1] (KB head and neck cancer cells, MTT, 24 h treatment); 69.6 µM in the assay with T98G brain cancer cells (T98G brain cancer cells, MTT, 24 h treatment); 49.3 µM in assay [2] (SNU80 thyroid cancer cells, MTT, 24 h treatment); 17.3 µM in assay [3] (HEK293 non-cancerous cells, MTT, 24 h treatment).
